System: MS2 coat protein
Experiment: apparent Kd, MS2 coat protein; higher = weaker binding; RNA-MaP array; FMN 200 µM where present
Outline: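 The titrant was SNAP-549-labelled MS2 coat protein, run from 0.7 or 1.5 nM in doubling steps to 3 µM. It was applied to designs transcribed by stalled E. coli RNA polymerase on Illumina sequencing-chip clusters, without ligand first and then with constant ligand, in 100 mM Tris-HCl pH 7.5, 80 mM KCl, 4 mM MgCl2, BSA, DTT, yeast tRNA and Tween-20. The apparent Kd is the median of filtered per-cluster binding-curve fits, with green signal normalised to red-channel RNA signal and control-cluster median Fmax.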

[1] = designed as: OFF switch for flavin mononucleotide, no ligand
[2] = ligand present: flavin mononucleotide, designed as: OFF switch for flavin mononucleotide
[3] = designed as: ON switch for flavin mononucleotide, no ligand
[4] = ligand present: flavin mononucleotide, designed as: ON switch for flavin mononucleotide

| Sequence | apparent Kd [1] | apparent Kd [2] | apparent Kd [3] | apparent Kd [4] |
| --- | --- | --- | --- | --- |
| GCAGCGUAUGUAGGAUAUCGGUCAGUUUCUGAUCGAGAAGGACAUGAGGAUCACCCAUGUAAAAUACCGACUUUGUCGGGCUGC | 6.43 nM | 8.11 nM |  |  |
| GUGAGUAGUCAGGAUAUGCUGUACAAAAGUACAGCAGAAGGGAUUACAUGAGGAUCACCCAUGUUAUCUUCAUG | 185 nM | 510 nM |  |  |
| AACAUGAGGAUCACCCAUGUCCCACCAGAAGGCUGGCGGUCAUGGGAAAGGCCACGACAAAUAACAGAGGAUAUGGUGAAUGCA |  |  | 168 nM | 33.2 nM |
| GGAUAGGACAGAGGAUAUACGUGCUAGAGAUACUAGCAAAAUUUGCUCACAUGAGGAUCACCCAUGUAGAAGGCUGUCCUAUCG | 5.31 nM | 19.7 nM |  |  |
| UUGAUACAUACCUCCAUAAACAUGAGGAUCACCCAUGUAAGUGAGGAUAUAGAUUGUUUAGUAUACUAGAAGGCACUUAGAUAU | 13.1 nM | 11.9 nM |  |  |
| AGAUUUCAUGAGGAUAUCGUAUUAGAUUUAUUGCGAGAAGGCAUGACAUGAGGAUCACCCAUGUAGUGUUGGUU | 49.3 nM | 96.6 nM |  |  |
| UUCGUGCUGCUUUGCUGUACGAGUACAUGAGGAUCACCCAUGUAGGAUAUGGACAUGAGGAUCACCCAGAAGGAUAUGUGUUGC | 113 nM | 141 nM |  |  |
| AAAAAGCGAGGAUAUACAAAAGAGCGAAAGCUCAAAAGGAAACAUGAGGAUCACCCAUGUAGAAGGCGCAAGAA | 21.7 nM | 20.3 nM |  |  |
| AUUUCAAUCUAUACUAUACAAACAACAUGAGGAUCACCCAUGUAGGAUAUCGUAUGUAUCAACUACGAGAAGGACAUAAUCUUA | 13.7 nM | 13.4 nM |  |  |
| ACUAUACGAGGAUAUACUGACGGGCCUCAGGCAUACAUCAGACAUGAGGAUCACCCAUGUAGAAGGCGUAUACU | 104 nM | 40.6 nM |  |  |
| CCAUUUCUGUAAGGAUAUAUAAACAUGACGAUACAUGAGGAUCACCCAUGUGUAGAAGGUACAAAUACAUAUAAUACAAUGCUC | 13.1 nM | 11.7 nM |  |  |
| GCCGUAAGUGUGAGGAUAUACCUAUGGAAACAUAGGUAGAAGGCACAUGAGGAUCACCCAUGUUCUUAAUCGGC | 134 nM | 329 nM |  |  |
| UAUUUACAUGAGGAUCACCCAUGUCAGGAUAUGCGUCUAUCGUCGAAAGACGAUAGUUGCAGAAGGGACAAUAU | 62.8 nM | 123 nM |  |  |
| GUCAGCAAAUAAGGAUAUACAUCACUGCUUCGGCAGUGUAUUAAGAUCACAUGAGGAUCACCCAUGUAGAAGGUAUAAGCUGAU | 8.12 nM | 29.4 nM |  |  |
| GUAGGGUCAGGAUAUACGGGCGGAGGGAUGUAUUGUAGUUGGUAGAAGGGACAUGAGGAUCACCCAUGUAAGAA | 29.7 nM | 26.2 nM |  |  |
| UUGGACGUCGUAGGAUAUGUAGGAUAUUCCUACAUGAGGAUCACCCAUGUUGACAUGGAAGAAGUACAGAAGGACGAUGUCCAU |  |  | 15.9 nM | 4.5 nM |
| AUCAGCUCGUCAGGAUAUACGUCACUGCGUCAGCAGUGUGGUAAGAUCACAUGAGGAUCACCCAUGUAGAAGGGACGAGCUAAU | 13.7 nM | 334 nM |  |  |
| AUCAGCUCGUCAGGAUAUACGUCACUGCGUCAGCAGUGUGGUAAGAGCACAUGAGGAUCACCCAUGUAGAAGGGACGAGCUGAU | 6.31 nM | 9.48 nM |  |  |
| GGAGCUCACAUGAACAUGAGGAUCACCCAUGUAACUAGACAUGAGGAUAUGGAUCCUAAUUGGAUCCAGAAGGCAUGGAGCUCC |  |  | 161 nM | 27.9 nM |
| ACAAAGUGAGGAUAUGCUAUUAUACAUUAUUGUUAUUAUUUGCAGAAGGCACAUGAGGAUCACCCAUGUAAGAA | 29.8 nM | 22.6 nM |  |  |
| UUAAUUAUACAAGGAUAUCUAUUGUAGUUUCGACUUACAUGAGGAUCACCCAUGUUAAUAUGUUUAGAGAAGGUGUAUUUUCUG |  |  | 51 nM | 49.5 nM |
| CCAUGCAUAGCGAUAUGAUCGAGAGAUCAUGUCGCUAAAUUUAGAAGGACAUGAGGAUCACCCAUGUAGGAUAUGGGAGCAUGU |  |  | 222 nM | 49.7 nM |
| GCAUACAUUCGAGGAUAUCGGUGAACAAAUUAACGAGAAGGCGAUAUAAUUUUUAAACUUAUAGACAUGAGGAUCACCCAUGUA |  |  | 23.7 nM | 20.6 nM |
